Assay outcomes deposited in PubChem BioAssay by Broad Institute.
PGC1a Ac signal: compounds raising PGC1a acetylation signal, primary screen, PGC1a modulator project, cell-based, U2OS, AlphaScreen, signal-increasing mode; overnight; activation, % at 15.6 µM; 0.21% of 350,000 active; AID 651723, 2012;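 active = every replicate reaching activation of at least 50%, whatever the mean replicate activation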;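 note: hits raise the AlphaScreen acetylation signal above neutral controls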
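System: flag-PGC1a/GCN5 U2OS cells / Input: 7000 cells/well / Compound: single test concentration per compound / Incubation: overnight compound treatment, 37 °C / Technique: AlphaScreen on lysates with anti-acetyl-lysine antibody, acceptor and donor beads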
G6PC hep suppr: suppressors of forskolin-stimulated G6PC mRNA, dose response, PGC-1a acetylation activator project, cell-based, hepatocytes, RT-qPCR, cherry-picked samples. shares compounds with PGC1a Ac signal. primary mouse hepatocytes. G6PC suppression (normalized activity, % of positive control; higher = more suppression), % at 26 µM. 240 tested, under 10 active;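 active = dose curves showing G6PC suppression whose half-maximal dose is at most twice the top valid dose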;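 note: G6PC expression relative to GAPDH housekeeping gene as delta delta Ct; 0% = median of neutral control wells and 100% = median of positive control wells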
PCK1 hep suppr: suppression of PCK1 mRNA in primary hepatocytes, dose response, PGC-1a acetylation activator project, cell-based, primary mouse hepatocytes, RT-qPCR, cherry-pick; 230 tested, under 10 active; forskolin-stimulated; AID 743465, 2014; shares compounds with PGC1a Ac signal; PCK1 expression decrease, unspecified at 26 µM;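 active = compounds lowering PCK1 expression whose fitted half-maximal concentration is at most twice the top tested dose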;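 note: values are delta delta Ct of PCK1 relative to GAPDH; higher delta delta Ct means lower PCK1 expression so positive values indicate hits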
Hep PGC-1a down: suppression of PGC-1a mRNA in primary hepatocytes, dose response, PGC-1a acetylation activator project, cell-based, primary mouse hepatocytes, RT-qPCR, cherry-pick; 240 tested, under 10 active; max activity (PGC-1a expression decrease), %; AID 743467, 2014; shares compounds with PGC1a Ac signal; PGC-1a mRNA qPCR, forskolin; top dose 26 µM;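 active = compound lowering PGC-1a expression with fitted half-maximal concentration at most twice its top tested dose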;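 note: 0% = neutral control wells median and 100% = positive control wells median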
An asterisk follows results filed as active. Not all results are given here.

SMILES	PGC1a Ac signal	others
O=c1[nH]c2ccccc2n1C1CCN(C(c2cc3ccccc3o2)c2nnnn2Cc2ccccc2)CC1 (stereo unspecified)	-49
CC(=O)OC1CC(OC2C(O)CC(OC3C(O)CC(OC4CCC5(C)C(CCC6C5CCC5(C)C(C7=CC(=O)OC7)CCC65O)C4)OC3C)OC2C)OC(C)C1OC1OC(CO)C(O)C(O)C1O (stereo unspecified)	-56
O=C1CSC2N1CCNC21CCCCC1 (stereo unspecified)	-42
CCCN(CCC)[C@@H]1CCc2cccc(O)c2C1	-42
COc1ccc(C(c2nnnn2C2CCCCC2)N2CCC3(CC2)C(=O)NCN3c2ccccc2)cc1 (stereo unspecified)	120*
